# Results reported in ChEMBL document CHEMBL1122730, “Synthesis and pharmacological evaluation of indanpropionic acids as uterine relaxants” (1984).
# Experiments:
# [1] = species: Mus musculus; test: Compounds were evaluated for the percent recovery of the contraction induced by KCL in the isolated mouse uterus at a concentration 10 E -4 M; assay type: functional
# Method in brief: (§1)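 KCl (54 mM) served as agonist in the uterine strip. After the 5-min KCl response with the test agent present, the tissue was washed 20 min and challenged again with KCl for 5 min. The recovery response was expressed as integrated force, as a % of the mean of two initial control KCl responses.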
# [2] = species: Mus musculus; test: Compounds were evaluated for the percent recovery of the contraction induced by KCL in the isolated mouse uterus at a concentration 10 E -5M; assay type: functional; method in brief: as §1
# [3] = species: Mus musculus; test: Compounds were evaluated for the percent recovery of the contraction induced by PGF2-alpha in the isolated mouse uterus at a concentration 10 E -4 M; assay type: functional, tissue-based
# Method in brief: (§2)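 Recovery after PGF2α challenge: following a 5-min PGF2α (10^-7 M) response with the test agent present, the tissue was washed 20 min with physiological medium, then re-exposed to 10^-7 M PGF2α for 5 min. The integrated contractile force was expressed as a % of the mean of two initial control PGF2α responses.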
# [4] = species: Mus musculus; test: Compounds were evaluated for the percent recovery of the contraction induced by PGF2-alpha in the isolated mouse uterus at a concentration 10 E -5 M; assay type: functional; method in brief: as §2
# [5] = species: Mus musculus; test: Inhibitory effect against contraction induced by PGF2-alpha in the isolated mouse uterus at a concentration of 10 E -4 M; assay type: functional
# Method in brief: (§3)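 Uterine strips were equilibrated 30 min, then given two 5-min control responses to PGF2α (10^-7 M), each followed by a 20-min washout. The test agent was in the bath 5 min before 10^-7 M PGF2α was added. The integrated contractile force over 5 min was taken as a % of the mean of the two controls. Agents were dissolved in 0.25 N NaOH and diluted with water to pH 7.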
# [6] = species: Mus musculus; test: Inhibitory effect against contraction induced by PGF2-alpha in the isolated mouse uterus at a concentration of 10 E -5 M; assay type: functional; method in brief: as §3
# [7] = species: Mus musculus; test: Inhibitory effect against contraction induced by KCL in the isolated mouse uterus at a concentration of 10 E -4 M; assay type: functional
# Method in brief: (§4)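 KCl (54 mM) replaced PGF2α as the stimulus. After 30-min equilibration, two 5-min control KCl responses were taken, each with a 20-min washout. The test agent was then preincubated 5 min before KCl was added. The integrated force over 5 min was expressed as a % of the mean of the two controls. Compounds were in NaOH, neutralised to pH 7.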
# [8] = species: Mus musculus; test: Inhibitory effect against contraction induced by KCL in the isolated mouse uterus at a concentration of 10 E -5 M; assay type: functional; method in brief: as §4
# [9] = species: Mus musculus; test: Inhibitory effect against contraction induced by PGF2-alpha in the isolated mouse uterus at a concentration of 10 E -4M; assay type: functional; method in brief: as §3
# [10] = species: Mus musculus; test: Compounds were evaluated for the percent recovery of the contraction induced by KCL in the isolated mouse uterus at a concentration 10 E -6M; assay type: functional; method in brief: as §1
# [11] = species: Mus musculus; test: Compounds were evaluated for the percent recovery of the contraction induced by PGF2-alpha in the isolated mouse uterus at a concentration 10 E -6 M; assay type: functional; method in brief: as §2
# [12] = species: Mus musculus; test: Compounds were evaluated for the percent recovery of the contraction induced by PGF2-alpha in the isolated mouse uterus at a concentration 3X 10 E -5 M; assay type: functional; method in brief: as §2
# [13] = species: Mus musculus; test: (§5) Inhibitory effect for the contraction induced by BaCl2 in [Ca2+] containing buffer in the isolated mouse uterus at a concentration 10 E -4 M.; assay type: functional
# Method in brief: (§6)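 BaCl2 (2.2 × 10^-4 M) stimulated the uterine strip, in Ca2+-containing or Ca2+-free buffer. Two 5-min control responses were taken, each with a 20-min washout. The test agent was added 5 min before BaCl2. The integrated contractile force was expressed as a % of the mean control response.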
# [14] = species: Mus musculus; test: (§7) Inhibitory effect for the contraction induced by BaCl2 in [Ca2+] free buffer in the isolated mouse uterus at a concentration 10 E -4 M.; assay type: functional; method in brief: as §6
# [15] = species: Mus musculus; test: Inhibitory effect against contraction induced by KCL in the isolated mouse uterus at a concentration of 10 E -6 M; assay type: functional; method in brief: as §4
# [16] = species: Mus musculus; test: Inhibitory effect against contraction induced by PGF2-alpha in the isolated mouse uterus at a concentration of 10 E -6 M; assay type: functional; method in brief: as §3
# [17] = species: Mus musculus; test: Inhibitory effect against contraction induced by PGF2-alpha in the isolated mouse uterus at a concentration of 3X10 E -5 M; assay type: functional; method in brief: as §3
# [18] = species: Mus musculus; test: as §5; assay type: functional; method in brief: as §6; remark: listed apart in the source
# [19] = species: Mus musculus; test: as §7; assay type: functional; method in brief: as §6; remark: listed apart in the source
smiles,measurement,setting,value
O=C(O)CCC1(CCC(=O)O)Cc2cc(OCc3ccccc3)ccc2C1=O,Recovery,[1],105%
same,Recovery,[2],106%
same,Recovery,[3],91.1%
same,Recovery,[4],79.9%
same,inhibition at 100 µM,[5],6.5%
same,inhibition at 10 µM,[6],10.5%
same,inhibition at 100 µM,[7],1.9%
same,inhibition at 10 µM,[8],8.3%
CCC1(CCC(=O)O)Cc2cc(OCc3ccccc3)ccc2C1=O (stereo not drawn),Recovery,[3],70.4%
same,Recovery,[4],69.3%
same,inhibition at 100 µM,[9],44.4%
same,inhibition at 10 µM,[6],27.3%
CCCC1(CCC(=O)O)Cc2cc(OCc3ccccc3)ccc2C1=O (stereo not drawn),Recovery,[3],85.3%
same,Recovery,[4],85.5%
same,inhibition at 100 µM,[5],42%
same,inhibition at 10 µM,[6],6.4%
CCCCC1(CCC(=O)O)Cc2cc(OCc3ccccc3)ccc2C1O (stereo not drawn),Recovery,[3],104%
same,Recovery,[4],91.7%
same,inhibition at 100 µM,[5],20.4%
same,inhibition at 10 µM,[6],0.5%
CCC[C@@]1(CCC(=O)O)Cc2cc(OCc3ccccc3)c(OCc3ccccc3)cc2[C@H]1O,Recovery,[1],85.8%
same,Recovery,[2],84.2%
same,Recovery,[10],86.1%
same,Recovery,[3],82.8%
same,Recovery,[4],81.8%
same,Recovery,[11],88.7%
same,Recovery,[12],79.7%
same,Recovery,[13],105%
same,Recovery,[14],39.4%
same,inhibition at 1 µM,[15],1.2%
same,inhibition at 100 µM,[5],67.1%
same,inhibition at 10 µM,[6],17.2%
same,inhibition at 1 µM,[16],0%
same,inhibition at 30 µM,[17],36.4%
same,inhibition at 100 µM,[18],48.1%
same,inhibition at 100 µM,[7],53.2%
same,inhibition at 10 µM,[8],9.4%
same,inhibition at 100 µM,[19],88.2%
